Results published in ChEMBL document CHEMBL1131203, “Second generation "peptoid" CCK-B receptor antagonists: identification and development of N-(adamantyloxycarbonyl)-alpha-methyl-(R)-tryptophan derivative (CI-1015) with an improved pharmacokinetic profile” (J Med Chem, 1998).
Blank lines part the entries; values can stand above or below the compound they belong to.

Experiments:
[1] = molecular target: T1, Cholecystokinin receptor type A (Rattus norvegicus, UniProt P30551); test: Inhibitory concentration against radioligand [125I]Bolton-Hunter labeled CCK-8 to cholecystokinin type A receptor in the rat pancreas
T1 sequence (P30551 whole entry): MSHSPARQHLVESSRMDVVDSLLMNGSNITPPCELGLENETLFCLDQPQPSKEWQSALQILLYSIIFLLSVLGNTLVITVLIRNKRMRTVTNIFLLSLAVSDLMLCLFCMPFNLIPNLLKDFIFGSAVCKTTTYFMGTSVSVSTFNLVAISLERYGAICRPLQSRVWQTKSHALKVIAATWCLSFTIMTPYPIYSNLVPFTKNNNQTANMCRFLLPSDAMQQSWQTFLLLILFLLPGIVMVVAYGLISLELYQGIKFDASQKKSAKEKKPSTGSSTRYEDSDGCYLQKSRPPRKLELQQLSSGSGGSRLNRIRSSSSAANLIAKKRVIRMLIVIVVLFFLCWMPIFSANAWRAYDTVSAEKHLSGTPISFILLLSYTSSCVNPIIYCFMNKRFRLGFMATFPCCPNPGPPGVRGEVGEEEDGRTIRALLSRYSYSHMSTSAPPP

[2] = Ratio of IC50 towards CCK-A receptor and CCK-B receptor
[3] = molecular target: T2, Gastrin/cholecystokinin type B receptor (Mus musculus, UniProt P56481); test: Inhibitory concentration against radioligand [125I]Bolton-Hunter labeled CCK-8 to cholecystokinin type B receptor in the mouse cerebral cortex; format: tissue-based
T2 sequence (P56481 whole entry): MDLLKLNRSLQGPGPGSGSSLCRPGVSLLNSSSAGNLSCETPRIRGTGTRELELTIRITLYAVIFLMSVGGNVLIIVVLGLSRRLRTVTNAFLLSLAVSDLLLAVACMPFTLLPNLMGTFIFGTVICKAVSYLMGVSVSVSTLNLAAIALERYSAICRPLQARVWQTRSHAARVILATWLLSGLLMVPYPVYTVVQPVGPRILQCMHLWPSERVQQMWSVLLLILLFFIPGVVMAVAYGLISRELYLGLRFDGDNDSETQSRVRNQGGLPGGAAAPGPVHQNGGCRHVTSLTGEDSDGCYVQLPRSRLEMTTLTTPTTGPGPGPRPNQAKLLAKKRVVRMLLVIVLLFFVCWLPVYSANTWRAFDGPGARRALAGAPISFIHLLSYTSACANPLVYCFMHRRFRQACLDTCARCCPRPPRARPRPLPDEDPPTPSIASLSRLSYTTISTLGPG

[4] = Pharmacokinetic parameter half-life evaluated in HP-beta-CD solution at a dose of 20 mg/kg orally; format: ADME, organism-based; set-up: dose 20 mg/kg, route oral; details: in vivo, po
Summary of the method: (§1)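 Fasted male Wistar rats, groups of 3–4, given a single oral 20 mg/kg dose in the stated vehicle. Heparinized plasma was collected from an implanted jugular-vein cannula at serial times out to 24 h, kept frozen, and assayed by validated HPLC-fluorescence. Cmax, tmax, AUC(0–∞) and terminal t1/2 were obtained by noncompartmental analysis. Values are means (%RSD).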

[5] = Absolute oral bioavailability was evaluated in 100% PEG solution; format: ADME, organism-based; details: eutheria, in vivo
Summary of the method: (§2)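 Fasted male Wistar rats, groups of 3–4, given a single 20 mg/kg dose po or iv in the stated vehicle. Heparinized plasma was drawn from a jugular-vein cannula at serial times out to 24 h and assayed by validated HPLC-fluorescence. Absolute bioavailability is the dose-normalized ratio of AUC after po dosing to AUC after iv dosing.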

[6] = Maximum plasma concentration was evaluated in 0.5% methylcellulose suspension at a dose of 20 mg/kg orally; format: ADME, organism-based; set-up: dose 20 mg/kg, route oral; details: po; summary of the method: as §1
[7] = Maximum plasma concentration was evaluated in HP-beta-CD solution at a dose of 20 mg/kg orally; format: ADME, organism-based; set-up: dose 20 mg/kg, route oral; details: po; summary of the method: as §1
[8] = Pharmacokinetic parameter AUC was evaluated in HP-beta-CD solution at a dose of 20 mg/kg orally; format: ADME, organism-based; set-up: dose 20 mg/kg, route oral; details: in vivo, po; summary of the method: as §1
[9] = Absolute oral bioavailability was evaluated in 10% PEG suspension at a dose of 20 mg/kg orally; format: ADME, organism-based; details: eutheria, in vivo; summary of the method: as §2
[10] = Pharmacokinetic parameter Tmax was evaluated in 0.5% methylcellulose suspension; details: in vivo
[11] = Pharmacokinetic parameter half-life was evaluated in 100% PEG solution at a dose of 20 mg/kg orally; format: ADME, organism-based; set-up: dose 20 mg/kg, route oral; details: in vivo, po; summary of the method: as §1
[12] = Pharmacokinetic parameter half-life was evaluated in 0.5% methylcellulose suspension at a dose of 20 mg/kg orally; format: ADME, organism-based; set-up: dose 20 mg/kg, route oral; details: in vivo, po; summary of the method: as §1
[13] = Pharmacokinetic parameter tmax was evaluated in 100% PEG solution at a dose of 20 mg/kg orally; format: ADME, organism-based; set-up: dose 20 mg/kg, route oral; details: in vivo, po; summary of the method: as §1
[14] = Absolute oral bioavailability was evaluated in 0.5% methylcellulose suspentionat a dose of 20 mg/kg orally; format: ADME, organism-based; details: eutheria, in vivo; summary of the method: as §2
[15] = Maximum plasma concentration was evaluated in 100% of PEG solution at a dose of 20 mg/kg orally; format: ADME, organism-based; set-up: dose 20 mg/kg, route oral; details: po; summary of the method: as §1
[16] = Pharmacokinetic parameter half-life was evaluated in 10% PEG suspension at a dose of 20 mg/kg orally; format: ADME, organism-based; set-up: dose 20 mg/kg, route oral; details: in vivo, po; summary of the method: as §1
[17] = Pharmacokinetic parameter AUC evaluated in 0.5% methylcellulose suspension at a dose of 20 mg/kg orally; format: ADME, organism-based; set-up: dose 20 mg/kg, route oral; details: in vivo, po; summary of the method: as §1
[18] = Pharmacokinetic parameter AUC was evaluated in 10% PEG suspension at a dose of 20 mg/kg orally; format: ADME, organism-based; set-up: dose 20 mg/kg, route oral; details: in vivo, po; summary of the method: as §1
Mus musculus [19] = test: Concentration in forebrain after 20 min of injection at a concentration of 1 mg/kg, iv in mice; format: functional
Summary of the method: (§3)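 Ex vivo binding: mice were dosed iv with compound or vehicle, given either as saline or as 10% EtOH–60% propylene glycol–30% saline. Forebrains were taken at 5, 10 or 20 min, homogenized in HEPES buffer with bacitracin at pH 7.2, and incubated with 50 pM [125I]BH-CCK8s for 2 h at 22 °C. After filtration, bound radioligand was gamma-counted and read against calibration curves prepared in vehicle tissue. Detection limit was about 1 pmol/forebrain. n = 3–13.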

[20] = Maximum plasma concentration was evaluated in 10% of PEG suspension at a dose of 20 mg/kg orally; format: ADME, organism-based; set-up: dose 20 mg/kg, route oral; details: po; summary of the method: as §1
Mus musculus [21] = test: Concentration in forebrain after 5 min of injection at a concentration of 1 mg/kg, iv in mice; format: functional; summary of the method: as §3
[22] = Pharmacokinetic parameter tmax was evaluated in HP-beta-CD solution at a dose of 20 mg/kg orally; format: ADME, organism-based; set-up: dose 20 mg/kg, route oral; details: in vivo, po; summary of the method: as §1
[23] = Pharmacokinetic parameter tmax was evaluated in 10% PEG suspension at a dose of 20 mg/kg orally; format: ADME, organism-based; set-up: dose 20 mg/kg, route oral; details: in vivo, po; summary of the method: as §1
[24] = Oral bioavailability (dosed in HP-beta-CD solution) (dose 20 mg/kg p.o.); format: ADME, organism-based; details: eutheria, in vivo; summary of the method: as §2
Mus musculus [25] = test: Concentration in forebrain after 10 min of injection at a concentration of 1 mg/kg, iv in mice; format: functional; summary of the method: as §3
[26] = Pharmacokinetic parameter AUC was evaluated in 100% PEG solution at a dose of 20 mg/kg orally; format: ADME, organism-based; set-up: dose 20 mg/kg, route oral; details: in vivo, po; summary of the method: as §1

SMILES: C[C@](Cc1c[nH]c2ccccc12)(NC(=O)OC1C2CC3CC(C2)CC1C3)C(=O)NC(CC(=O)O)CC(=O)O (some centres not stated)
- IC50 [1]: 15700 nM
- Ratio [2]: 8.9
- IC50 [3]: 1770 nM

SMILES: C[C@](Cc1c[nH]c2ccccc12)(NC(=O)OC1C2CC3CC(C2)CC1C3)C(=O)N[C@@H]1CCCC[C@H]1O (some centres not stated)
- half-life [4]: 0.9 h
- bioavailability [5]: 9.6%
- Cmax [6]: 185 ng/mL
- Cmax [7]: 756 ng/mL
- AUC [8]: 2130 ng·h/mL
- bioavailability [9]: 13%
- Tmax [10]: 3 h
- half-life [11]: 1.3 h
- half-life [12]: 1 h
- Tmax [13]: 1 h
- bioavailability [14]: 8.9%
- Cmax [15]: 219 ng/mL
- half-life [16]: 1.1 h
- AUC [17]: 673 ng·h/mL
- AUC [18]: 953 ng·h/mL
- Brain level (Mus musculus [19]): 166 pmol/forebrain
- Cmax [20]: 203 ng/mL
- IC50 [1]: 2900 nM
- Brain level (Mus musculus [21]): 177 pmol/forebrain
- Tmax [22]: 1.8 h
- Tmax [23]: 3.5 h
- bioavailability [24]: 28%
- Brain level (Mus musculus [25]): 154 pmol/forebrain
- AUC [26]: 724 ng·h/mL

SMILES: C[C@](Cc1c[nH]c2ccccc12)(NC(=O)OC1C2CC3CC(C2)CC1C3)C(=O)NN1CCCC1 (some centres not stated)
- IC50 [1]: 10800 nM
- Ratio [2]: 82
- IC50 [3]: 132 nM

SMILES: C[C@](Cc1c[nH]c2ccccc12)(NC(=O)OC1C2CC3CC(C2)CC1C3)C(=O)NN1CCCCC1 (some centres not stated)
- IC50 [1]: 3830 nM
- Ratio [2]: 194
- IC50 [3]: 19.7 nM

SMILES: C[C@](Cc1c[nH]c2ccccc12)(NC(=O)OC1C2CC3CC(C2)CC1C3)C(=O)NC1CC2CCC1C2 (stereo in doubt; 21)
- Ratio [2]: 18.6

SMILES: C[C@](Cc1c[nH]c2ccccc12)(NC(=O)OC1C2CC3CC(C2)CC1C3)C(=O)CNC1CCCCC1 (some centres not stated)
- IC50 [1]: 3330 nM
- Ratio [2]: 10.6
- IC50 [3]: 314 nM

SMILES: CC1CCCCC1NC(=O)[C@@](C)(Cc1c[nH]c2ccccc12)NC(=O)OC1C2CC3CC(C2)CC1C3 (some centres not stated)
- IC50 [1]: 2780 nM
- Ratio [2]: 71.4
- IC50 [3]: 39 nM

SMILES: C[C@](Cc1c[nH]c2ccccc12)(NC(=O)OC1C2CC3CC(C2)CC1C3)C(=O)NC1CC2CCC1C2 (stereo in doubt; 22)
- Ratio [2]: 7.5

SMILES: C[C@](Cc1c[nH]c2ccccc12)(NC(=O)OC1C2CC3CC(C2)CC1C3)C(=O)NN1CCCCCC1 (some centres not stated)
- IC50 [1]: 3040 nM
- Ratio [2]: 248
- IC50 [3]: 12.2 nM

SMILES: COC[C@@H]1CCCN1NC(=O)[C@@](C)(Cc1c[nH]c2ccccc12)NC(=O)OC1C2CC3CC(C2)CC1C3 (some centres not stated)
- IC50 [1]: 6900 nM
- Ratio [2]: 105
- IC50 [3]: 65.4 nM

Next, values leading:

- IC50 [1]: 1380 nM
SMILES: C[C@](Cc1c[nH]c2ccccc12)(NC(=O)OC1C2CC3CC(C2)CC1C3)C(=O)NC1CCCCC1O (some centres not stated)

- IC50 [1]: 701 nM
- Ratio [2]: 708
- IC50 [3]: 0.99 nM
SMILES: C[C@](Cc1c[nH]c2ccccc12)(NC(=O)OC1C2CC3CC(C2)CC1C3)C(=O)NC1CCCCC1C(=O)O (some centres not stated)

- IC50 [1]: 2400 nM
- Ratio [2]: 48
- IC50 [3]: 50 nM
SMILES: C[C@](Cc1c[nH]c2ccccc12)(NC(=O)OC1C2CC3CC(C2)CC1C3)C(=O)NC1CCCCC1 (some centres not stated)

- IC50 [1]: 2240 nM
- Ratio [2]: 112
- IC50 [3]: 19.9 nM
SMILES: C[C@](Cc1c[nH]c2ccccc12)(NC(=O)OC1C2CC3CC(C2)CC1C3)C(=O)NC(Cc1ccccc1)Cc1ccccc1 (some centres not stated)
